Data on 16 compounds can be found in ChEMBL document CHEMBL2062429, “Structure-based design, synthesis, and biological evaluation of dihydroquinazoline-derived potent β-secretase inhibitors” (Bioorg Med Chem Lett, 2012).

For one test, the target named is Beta-secretase 1 (Homo sapiens, UniProt P56817). Nature of the test: Inhibition of recombinant beta-secretase 1.
The nature of test [1]: Inhibition of beta-secretase in neuroblastoma cells assessed as inhibition of amyloid beta production. The note with it: Homo sapiens. In kind it is cell-based. The method in brief:
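Cell-based assay in neuroblastoma cells. IC50 is reported as an average value.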

Sequence of Beta-secretase 1 (P56817 whole entry): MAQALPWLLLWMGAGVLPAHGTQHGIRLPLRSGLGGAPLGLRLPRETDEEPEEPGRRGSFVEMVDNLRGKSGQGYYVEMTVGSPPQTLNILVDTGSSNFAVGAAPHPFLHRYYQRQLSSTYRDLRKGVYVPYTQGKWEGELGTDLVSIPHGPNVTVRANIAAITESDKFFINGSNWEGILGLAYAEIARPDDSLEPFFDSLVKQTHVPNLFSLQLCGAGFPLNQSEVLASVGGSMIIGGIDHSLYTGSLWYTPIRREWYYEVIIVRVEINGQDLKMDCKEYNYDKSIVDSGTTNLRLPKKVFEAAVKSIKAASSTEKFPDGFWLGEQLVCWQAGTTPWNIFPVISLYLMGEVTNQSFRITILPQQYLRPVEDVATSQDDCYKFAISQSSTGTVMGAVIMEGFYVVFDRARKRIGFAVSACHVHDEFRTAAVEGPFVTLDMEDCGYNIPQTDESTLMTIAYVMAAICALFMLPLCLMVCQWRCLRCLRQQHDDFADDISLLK

Regarding `Cc1nc(CCN(C(=O)CC[C@@H](C2CCCCC2)N2Cc3cc(Oc4ccccc4)ccc3N=C2N)C2CCCCC2)cs1`, the inhibition constant (Ki) on Beta-secretase 1 was 106 nM.
With `CN(C(=O)CC[C@@H](c1ccccc1)N1Cc2cc(Oc3ccccc3)ccc2N=C1N)C1CCCCC1`, the Ki at Beta-secretase 1 came out at 164 nM. The IC50 in test [1] was found to be 482 nM.
Regarding `CN(C(=O)OC[C@@H](c1ccccc1)N1Cc2cc(Oc3ccccc3)ccc2N=C1N)C1CCCCC1`, the Ki at Beta-secretase 1 worked out at 783 nM. Also, in test [1], the IC50 worked out at 3400 nM.
For `CN(C(=O)OC[C@@H](C1CCCCC1)N1Cc2cc(Oc3ccccc3)ccc2N=C1N)C1CCCCC1`, the Ki at Beta-secretase 1 is 37.5 nM.
Still for that read-out and setting: the same measure for `NC1=Nc2ccc(Oc3ccccc3)cc2CN1[C@@H](COC(=O)NC1CCCCC1)C1CCCCC1`: 60 nM; for `CN(C(=O)CC[C@@H]([C@H]1CCCOC1)N1Cc2cc(Oc3ccccc3)ccc2N=C1N)C1CCCCC1`: 122 nM; for `Cc1nc(CN(C(=O)OC[C@@H](C2CCCCC2)N2Cc3cc(Oc4ccccc4)ccc3N=C2N)C2CCCCC2)cs1`: 1460 nM.
Regarding `Cc1nc(CN(C(=O)CC[C@@H](C2CCCCC2)N2Cc3cc(Oc4ccccc4)ccc3N=C2N)C2CCCCC2)cs1`, the inhibition constant Ki at Beta-secretase 1 is 79 nM. The IC50 in test [1] was 390 nM.
Take `Cc1nc(C(C)N(C(=O)CC[C@@H](C2CCCCC2)N2Cc3cc(Oc4ccccc4)ccc3N=C2N)C2CCCCC2)cs1` (stereo partly drawn): on Beta-secretase 1, the Ki was found to be 104 nM.
Still for that read-out and setting: for `CC(C)c1nc(CN(C(=O)CC[C@@H](C2CCCCC2)N2Cc3cc(Oc4ccccc4)ccc3N=C2N)C2CCCCC2)cs1` the value was 144 nM.
As to `COCc1nc(CN(C(=O)CC[C@@H](C2CCCCC2)N2Cc3cc(Oc4ccccc4)ccc3N=C2N)C2CCCCC2)cs1`, the Ki at Beta-secretase 1 worked out at 13 nM. Besides, the IC50 in test [1] amounted to 21 nM.
For `Cn1cc(CN(C(=O)CC[C@@H](C2CCCCC2)N2Cc3cc(Oc4ccccc4)ccc3N=C2N)C2CCCCC2)cn1` the same measures were 11 nM and 23 nM.
`NC1=Nc2ccc(Oc3ccccc3)cc2CN1[C@@H](CCC(=O)N(Cc1cn[nH]c1)C1CCCCC1)C1CCCCC1`: the Ki at Beta-secretase 1 was found to be 23 nM.
With `Cc1[nH]ncc1CN(C(=O)CC[C@@H](C1CCCCC1)N1Cc2cc(Oc3ccccc3)ccc2N=C1N)C1CCCCC1`, the Ki at Beta-secretase 1 came out at 39 nM. Further, the IC50 in test [1] came out at 51 nM.
As to `CN(C(=O)CC[C@@H](C1CCCCC1)N1Cc2cc(Oc3ccccc3)ccc2N=C1N)C1CCCCC1`, the IC50 in test [1] came out at 71 nM.
In the case of `CN(C(=O)OC[C@@H](C1CCCOC1)N1Cc2cc(Oc3ccccc3)ccc2N=C1N)C1CCCCC1` (mixture of isomers), the inhibitory constant (Ki) on Beta-secretase 1 was found to be 104 nM. Moreover, the IC50 in test [1] is 1100 nM.
